# From ChEMBL document CHEMBL2346587, “Design, synthesis, and evaluation of a water-soluble antofine analogue with high antiproliferative and antitumor activity” (Bioorg Med Chem, 2013)
# Active and inactive are the calls of the source. The calls are words filed in the database; no cut-off is given here.
# How the values were obtained:
# [1] = test system: A549; test: Cell cycle arrest in human A549 cells assessed as accumulation at S phase at 400 nM after 24 hrs by flow cytometry (reference value: 13.38 %); type: functional
# [2] = Inhibition of Wnt signaling in human A549 cells assessed as inhibition of […] expression after 24 hrs by Western blot analysis; type: cell-based
# Method in brief: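 A549 cells were seeded at 3 × 10^5 per 60 mm dish, grown 24 h, then given graded compound concentrations for 24 h. Lysis was in boiling SDS buffer, with BCA protein assay. 25–50 µg per lane was run on 8–15% SDS-PAGE and blotted to PVDF. Primary antibodies (1:1000–1:2000) went on overnight at 4 °C, then secondary and ECL read-out.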
# [3] = test system: A549; test: Inhibition of AKT/c-myc signaling in human A549 cells assessed as reduction in phospho-Rb level at 50 to 400 nM after 24 hrs by Western blot analysis; type: cell-based
# Method in brief: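 A549 cells plated at 3 × 10^5 per 60 mm dish, grown 24 h, then exposed to a concentration series for 24 h. Lysed in boiling SDS sample buffer with NaF and orthovanadate; protein by BCA; 25–50 µg run on 8–15% SDS-PAGE, transferred to PVDF, blocked in 5% milk/PBST, primary antibodies overnight at 4 °C, secondary 1–2 h, ECL detection.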
# [4] = test system: A549; test: Cell cycle arrest in human A549 cells assessed as accumulation at G0/G1 phase at 400 nM after 24 hrs by flow cytometry (reference value: 62.38 %); type: functional
# [5] = test system: A549; test: Inhibition of MDR-1 gene expression in human paclitaxel-resistant A549 cells at 50 to 200 nM after 48 hrs by RT-PCR analysis; type: functional, cell-based
# Method in brief: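 A549-Pa cells (1 × 10^5 per 100 mm dish) exposed for 48 h; RNA isolated with TRI reagent, 1 µg reverse-transcribed with AMV RT and oligo(dT)15. MDR-1 amplified with specific primers: 94 °C 4 min; 35 cycles of 94 °C 30 s, 55 °C 30 s, 72 °C 30 s; 72 °C 5 min. Products resolved on 2% agarose, SYBR Safe stained.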
# [6] = test system: HCT-116; test: Cytotoxicity against human HCT116 cells after 72 hrs by SRB assay; type: functional, cell-based; settings: HCT-116, 72 h
# Method in brief: (§1)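 SRB growth assay: 5 × 10^3 cells/well exposed to a concentration series for 72 h; fixed in 10% TCA 30 min at 4 °C, stained with 0.4% SRB in 1% acetic acid 30 min, dye dissolved in 10 mM Tris pH 10.0, absorbance at 515 nm. Viability relative to vehicle control; IC50 by non-linear regression; at least three experiments. A549-Pa is a paclitaxel-resistant A549 subline.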
# [7] = test system: HCT-15; test: Cytotoxicity against human HCT15 cells after 72 hrs by SRB assay; type: functional, cell-based; settings: HCT-15, 72 h; method in brief: as §1
smiles,measurement,setting,value
COc1ccc2c3c(c4cc(OC)c(OC)cc4c2c1)C[C@@]1(CO)CCCN1C3,Activity,[1],11.37%
same,inhibition,[2],Dose-dependent effect
same,inhibition,[3],Active
same,Activity,[4],67.01%
same,inhibition,[5],Active
same,IC50,[6],60 nM
same,IC50,[7],160 nM
